Assay results published in ChEMBL document CHEMBL1143864, “Design and synthesis of potent antileishmanial cycloalkylidene-substituted ether phospholipid derivatives” (J Med Chem, 2008).

Experiments:
[1] = Toxicity in human erythrocytes assessed as hemolysis at 100 uM; assay type: cell-based, Erythrocyte; conditions: read-out: Activity
Outline: (§1)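 Washed erythrocytes from EDTA blood of healthy volunteers mixed 1:1 with compound in PBS (100 to 6.25 µM), 1 h at 37 °C. After centrifugation, supernatant absorbance read at 550 nm (reference 625 nm). Hemolysis % = (A − A0)/(Amax − A0) × 100, with PBS background and water as 100% lysis.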

[2] = system: THP-1; assay: Cytotoxicity against human THP1 cells after 72 hrs; assay type: cell-based; conditions: THP-1, 72 h
[3] = system: Leishmania infantum; assay: Antileishmanial activity against Leishmania infantum MHOM/TN/80/IPT1/LEM235 intracellular amastigotes; assay type: functional, organism-based
Outline: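 THP-1 cells differentiated with retinoic acid for 3 days, infected with L. infantum promastigotes (1:4, 37 °C, 5% CO2) overnight. Free parasites removed on Histopaque 1077. Infected cells at 4 × 10^5 cells/mL mixed 1:1 with compound, 72 h at 37 °C/5% CO2. Percent infected cells counted by Giemsa microscopy; IC50 as for promastigotes.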

[4] = system: Leishmania donovani; assay: Antileishmanial activity against Leishmania donovani MHOM/IN/80/DD8/LEM703 promastigotes
[5] = Toxicity in human erythrocytes assessed as hemolysis at 500 uM; assay type: cell-based, Erythrocyte; conditions: read-out: Activity
[6] = system: Leishmania infantum; assay: Antileishmanial activity against Leishmania infantum MHOM/TN/80/IPT1/LEM235 promastigotes; assay type: functional, organism-based
Outline: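 Promastigotes grown in RPMI 1640 with 10% FCS, L-glutamine and antibiotics at 26 °C. Compounds, 65 mM stock in DMSO/ethanol 50/50, diluted 5-fold in medium (100 to 0.8 µM). Culture at 2 × 10^6 cells/mL mixed 1:1 with compound, 72 h at 26 °C. PI/SYBR-14 live/dead staining, flow cytometry, ≥10 000 cells; IC50 per Hills et al.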

[7] = Toxicity in human erythrocytes assessed as hemolysis; assay type: cell-based, Erythrocyte; outline: as §1
[8] = Half life in human; assay type: ADME, organism-based; conditions: in vivo
[9] = system: THP-1; assay: Cytotoxicity against human THP1 cells at 50 uM after 72 hrs; assay type: cell-based; conditions: thp-1, 72 h
Outline: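 THP-1 monocytes in RPMI 1640/10% FCS at 1 × 10^6 cells/mL incubated 72 h with compound (50 to 1.56 µM). Dual PI/SYBR-14 staining; alive/dead ratio by flow cytometry, excitation 488 nm, read at 545 and 645 nm. At least 10 000 cells per sample, each staining experiment repeated thrice.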

C[N+](C)(C)CCOP(=O)([O-])OCCCCCCCCCCC=C1CCCCCCCCC1
hemolysis at 100 µM [1]: 25.5%
IC50 [2]: 37.9 µM
IC50 [3]: 0.11 µM
IC50 [4]: 1 µM
hemolysis at 500 µM [5]: 43%
IC50 [6]: 2.9 µM
HC50 [7]: > 100 µM

C[N+]1(CCOP(=O)([O-])OCCCCCCCCCCC=C2CCCCCCCCCCCCCC2)CCOCC1
hemolysis at 100 µM [1]: 16.9%
IC50 [2]: 36.2 µM
IC50 [3]: 0.9 µM
IC50 [4]: 41.5 µM
hemolysis at 500 µM [5]: 100%
IC50 [6]: 50.2 µM
HC50 [7]: > 100 µM

C[N+](C)(C)CCOP(=O)([O-])OCCCCC=C1CCCCCCCCCCCCCC1
hemolysis at 100 µM [1]: 38%
IC50 [2]: 154 µM
IC50 [3]: 3.8 µM
IC50 [4]: 2.3 µM
hemolysis at 500 µM [5]: 57.4%
IC50 [6]: 2.2 µM
HC50 [7]: > 100 µM

C[N+](C)(C)CC#CCOP(=O)([O-])OCCCCCCCCCCC=C1C2CC3CC(C2)CC1C3
IC50 [2]: 75 µM
IC50 [3]: 5.2 µM
IC50 [4]: 41.1 µM
hemolysis at 500 µM [5]: 100%
IC50 [6]: 44.3 µM
HC50 [7]: 100 µM

C[N+]1(CCOP(=O)([O-])OCCCCCCCCCCC=C2CCCCCCCCCCCCCC2)CCCCC1
hemolysis at 100 µM [1]: 36%
IC50 [2]: 72.6 µM
IC50 [3]: 3.6 µM
IC50 [4]: 65.9 µM
hemolysis at 500 µM [5]: 51.4%
IC50 [6]: 84.5 µM
HC50 [7]: > 100 µM

C[N+](C)(C)[C@H]1CCC[C@@H]1OP(=O)([O-])OCCCCC=C1CCCCCCCCCCCCCC1 (relative stereo)
hemolysis at 100 µM [1]: 80.5%
IC50 [2]: 75.4 µM
IC50 [3]: 0.2 µM
IC50 [4]: < 3.1 µM
hemolysis at 500 µM [5]: 100%
IC50 [6]: < 3.1 µM
HC50 [7]: 44.3 µM

C[N+]1(CCOP(=O)([O-])OCCCCCC2CCCCCCCCCCCCCC2)CCCCC1
hemolysis at 100 µM [1]: 28.7%
IC50 [2]: 333 µM
IC50 [3]: 1 µM
IC50 [4]: 1 µM
hemolysis at 500 µM [5]: 80.8%
IC50 [6]: 2.8 µM
HC50 [7]: > 100 µM

CCCCCCCCCCCCCCCCOP(=O)([O-])O[C@@H]1CCC[C@H]1[N+](C)(C)C (relative stereo)
hemolysis at 100 µM [1]: 100%
IC50 [2]: 34.1 µM
IC50 [3]: 3.3 µM
IC50 [4]: 54.3 µM
hemolysis at 500 µM [5]: 100%
IC50 [6]: > 100 µM
HC50 [7]: 43.1 µM

C[N+](C)(C)CCOP(=O)([O-])OCCCCC=C1CCCCCCCCC1
hemolysis at 100 µM [1]: 2.1%
IC50 [2]: 349 µM
IC50 [3]: 3.3 µM
IC50 [4]: < 3.2 µM
hemolysis at 500 µM [5]: 41.8%
IC50 [6]: 76.8 µM
HC50 [7]: > 100 µM

C[N+](C)(C)[C@H]1CCCC[C@@H]1OP(=O)([O-])OCCCCC=C1CCCCCCCCCCCCCC1 (relative stereo)
hemolysis at 100 µM [1]: 60.7%
IC50 [2]: 88.5 µM
IC50 [3]: 1.6 µM
IC50 [4]: 6 µM
hemolysis at 500 µM [5]: 100%
IC50 [6]: > 100 µM
HC50 [7]: 76.7 µM

C[N+]1(CCOP(=O)([O-])OCCCCC=C2CCCCCCCCCCCCCC2)CCCCC1
hemolysis at 100 µM [1]: 71.6%
IC50 [2]: 272 µM
IC50 [3]: 4.1 µM
IC50 [4]: 2 µM
hemolysis at 500 µM [5]: 100%
IC50 [6]: 1.7 µM
HC50 [7]: 68.4 µM

C[N+](C)(C)[C@@H]1CCCC[C@H]1OP(=O)([O-])OCCCCCCCCCCC=C1CCCCC1 (relative stereo)
hemolysis at 100 µM [1]: 81.6%
IC50 [2]: 28.7 µM
IC50 [3]: 1.1 µM
IC50 [4]: 16.1 µM
hemolysis at 500 µM [5]: 100%
IC50 [6]: > 100 µM
HC50 [7]: 59.8 µM

C[N+](C)(C)[C@@H]1CCCC[C@H]1OP(=O)([O-])OCCCCCCCCCCC=C1C2CC3CC(C2)CC1C3 (relative stereo)
hemolysis at 100 µM [1]: 66.8%
IC50 [2]: 39.7 µM
IC50 [3]: 0.8 µM
IC50 [4]: 16.6 µM
hemolysis at 500 µM [5]: 100%
IC50 [6]: > 100 µM
HC50 [7]: 66.6 µM

C[N+]1(CCOP(=O)([O-])OCCCCCC2CCCCCCCCCCCCCC2)CCOCC1
hemolysis at 100 µM [1]: 34.8%
IC50 [2]: 244 µM
IC50 [3]: 0.4 µM
IC50 [4]: 1 µM
hemolysis at 500 µM [5]: 81.1%
IC50 [6]: 1.9 µM
HC50 [7]: > 100 µM

C[N+](C)(C)[C@@H]1CCC[C@H]1OP(=O)([O-])OCCCCCCCCCCC=C1C2CC3CC(C2)CC1C3 (relative stereo)
hemolysis at 100 µM [1]: 30.8%
IC50 [2]: 75 µM
IC50 [3]: 0.3 µM
IC50 [4]: 3.9 µM
hemolysis at 500 µM [5]: 100%
IC50 [6]: 38 µM
HC50 [7]: > 100 µM

C[N+](C)(C)CCOP(=O)([O-])OCCCCCC1CCCCCCCCC1
hemolysis at 100 µM [1]: 1.7%
IC50 [2]: 363 µM
IC50 [3]: 2.2 µM
IC50 [4]: < 3.13 µM
hemolysis at 500 µM [5]: 100%
IC50 [6]: 21.7 µM
HC50 [7]: > 100 µM

C[N+](C)(C)[C@@H]1CCC[C@H]1OP(=O)([O-])OCCCCCCCCCCC=C1CCCCC1 (relative stereo)
hemolysis at 100 µM [1]: 66.4%
IC50 [2]: 30.7 µM
IC50 [3]: 1.1 µM
IC50 [4]: 8.6 µM
hemolysis at 500 µM [5]: 100%
IC50 [6]: > 100 µM
HC50 [7]: 76.3 µM

CCCCCCCCCCCCCCCCOP(=O)([O-])OCC[N+](C)(C)C [MILTEFOSINE]
hemolysis at 100 µM [1]: 96.1%
IC50 [2]: 28.6 µM
IC50 [3]: 6.7 µM
IC50 [4]: 8.7 µM
hemolysis at 500 µM [5]: 100%
half-life [8]: 100 h
Activity [9]: Toxic
IC50 [6]: 23.9 µM

CCCCCCCCCCCCCCCCOP(=O)([O-])O[C@@H]1CCCC[C@H]1[N+](C)(C)C (relative stereo)
hemolysis at 100 µM [1]: 20.4%
IC50 [2]: 21.3 µM
IC50 [3]: 1.7 µM
IC50 [4]: 71.9 µM
hemolysis at 500 µM [5]: 55.4%
IC50 [6]: > 100 µM
HC50 [7]: > 100 µM

C[N+](C)(C)CCOP(=O)([O-])OCCCCCCCCCCC=C1CCCCCCCCCCCCCC1
hemolysis at 100 µM [1]: 17.7%
IC50 [2]: 37.7 µM
IC50 [3]: 0.75 µM
IC50 [4]: 68.2 µM
hemolysis at 500 µM [5]: 100%
IC50 [6]: 100 µM
HC50 [7]: 100 µM

C[N+](C)(C)CCOP(=O)([O-])OCCCCCC1CCCCCCCCCCCCCC1
hemolysis at 100 µM [1]: 8.7%
IC50 [2]: > 500 µM
IC50 [3]: 0.7 µM
IC50 [4]: 0.9 µM
hemolysis at 500 µM [5]: 100%
Activity [9]: Non-toxic
IC50 [6]: 1.4 µM
HC50 [7]: > 100 µM

C[N+]1(C)C2CCC1CC(=CCOP(=O)([O-])OCCCCCCCCCCC=C1C3CC4CC(C3)CC1C4)C2
hemolysis at 100 µM [1]: 82.3%
IC50 [2]: 147 µM
IC50 [3]: 9.1 µM
IC50 [4]: 41.6 µM
hemolysis at 500 µM [5]: 100%
IC50 [6]: > 100 µM
HC50 [7]: 61.3 µM

C[N+]1(CCOP(=O)([O-])OCCCCC=C2CCCCCCCCCCCCCC2)CCOCC1
hemolysis at 100 µM [1]: 45.4%
IC50 [2]: 372 µM
IC50 [3]: 4.4 µM
IC50 [4]: 1.94 µM
hemolysis at 500 µM [5]: 88.3%
IC50 [6]: 1.8 µM
HC50 [7]: > 100 µM
